# Laboratory results: publication PMC10237622 (Structure (London, England : 1993), 2023)
# Assays:
# [1] = biological target: CSP peptide Pep-IV (3 NPNV; 1 NPNA); assay: Biolayer interferometry; assay type: binding, Plasmodium falciparum
# [2] = test system: CSP peptide Pep-I (1 NPNV; 0 NPNA); assay: Biolayer interferometry; assay type: binding, Plasmodium falciparum; conditions: IgG versus Fab
# Method in brief: (§1)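 Streptavidin biosensors were loaded with biotinylated CSP peptide at 0.1 ug/mL in PBS + 1% BSA. Loading times were shortened per peptide (45, 30, 15, 3 s) to keep density below 0.01 nm. After a 60 s baseline, Fab (2000–2.7 nM), IgG (1000–1.3 nM) or IgM (100–0.1 nM) associated for 240–300 s, then dissociated 1200 s, at 30°C with agitation. Curves were drift-corrected against a loaded sensor in PBS and fitted globally to a 1:1 Langmuir model.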
# [3] = test system: peptides Pep-I through Pep-IV; assay: Reverse-format BLI, immobilized L9 IgG dipped into peptide; assay type: binding, Plasmodium falciparum; conditions: IgG (5 ug/mL) immobilized on AHC biosensors to 0.1 nm, dipped into varying peptide concentrations, 30°C
# [4] = test system: CSP peptide Pep-II (1 NPNV; 1 NPNA); assay: Biolayer interferometry; assay type: binding, Plasmodium falciparum
# Method in brief: as §1
# [5] = test system: CSP peptides Pep-II through Pep-IV; assay: BLI free energies of binding, peptides Pep-II through Pep-IV versus Pep-I; set-up: species or system Plasmodium falciparum; conditions: Pep-II though Pep-IV after subtraction of Pep-I
# Method in brief: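 Free energy of binding was calculated from each experimental KD. The Pep-I value was subtracted from Pep-II through Pep-IV to isolate added binding energy from multivalent and homotypic interactions.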
# [6] = test system: CSP peptide Pep-III (2 NPNV; 0 NPNA); assay: Biolayer interferometry; assay type: binding, Plasmodium falciparum
Substance,"decrease in KD (in words) ([1]; L9 IgG, Pep-IV versus Pep-I)",affinity (in words) ([1]; Pep-IV (3 NPNV; 1 NPNA)),"on-rate, fold higher than Fab [2] [fold]","affinity, reverse format (in words) [3]","increase in affinity (free energy of binding ΔG minus ΔG of Pep-I) ([4]; L9 IgG, homotypic and less preferred NPNA with two L9s (Pep-II), calculated from KD) [kcal/mol]","affinity, fold higher than to Pep-I ([4]; Pep-II versus Pep-I)","increase in affinity, Fab/IgG/IgM context compared (in words) [5]","increase in affinity (free energy of binding ΔG minus ΔG of Pep-I) ([6]; L9 IgG, homotypic and preferred NPNV with two L9s (Pep-III), calculated from KD) [kcal/mol]","affinity, fold higher than to Pep-II ([6]; Pep-III versus Pep-II)"
"L9 IgG: L9 IgG, produced in house",over two orders of magnitude,substantially higher affinity,25,comparable affinities to peptides Pep-I through Pep-IV,-1.1,~ 6 fold,greatest in the IgG context,-2.2,~ 6 fold
"IgM: L9 IgM, produced in house",–,–,–,–,–,–,lowest in the IgM context,–,–
